In ChEMBL document CHEMBL1926502, “The discovery of UK-369003, a novel PDE5 inhibitor with the potential for oral bioavailability and dose-proportional pharmacokinetics” (Bioorg Med Chem, 2012):
pIC50: −log10 of the molar value. Converted amounts (≈) assume the structure as drawn.

Legend:
[1] = target: cGMP-specific 3',5'-cyclic phosphodiesterase (Homo sapiens, UniProt O76074); test: Inhibition of human PDE5 isolated from corpus cavernosum after 30 to 60 mins by scintillation counting method
Homo sapiens [2] = species on record: Homo sapiens; test: Selectivity ratio of IC50 for PDE6 to IC50 for human PDE5
Method in brief: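 PDE5 was prepared from human corpus cavernosum and cone PDE6 from dog retina (anion-exchange fraction). IC50s came from concentration–response curves in a scintillation proximity assay with [3H]/unlabelled cGMP (1:3) at about 1/3 Km, so IC50 = Ki. Buffer was 20 mM Tris-HCl pH 7.4, 5 mM MgCl2, 1 mg/mL BSA; 30–60 min at 30 °C, <30% turnover. Ratio = PDE6 IC50/PDE5 IC50.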

[3] = Lipophilicity, log D of the compound at pH 7.4; type: physicochemical; details: buffer
[4] = Half life in human liver microsomes; type: ADME, Microsome
[5] = Apparent permeability from apical to basolateral side of human Caco2 cells at 25 uM; type: ADME, cell-based; details: Caco-2
Caco-2 = test: Efflux ratio of apparent permeability from apical to basolateral to basolateral to apical side of human Caco2 cells; type: ADME, cell-based
Method in brief: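 Caco-2 cell monolayers; flux measured in both directions, and the efflux ratio is taken as apical→basolateral flux divided by basolateral→apical flux.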

[6] = Clearance in dog at 0.5 mg/kg, iv; type: ADME, organism-based, Canis lupus familiaris; design: dose 0.5 mg/kg, route intravenous; details: in vivo
[7] = Volume of distribution in dog at 0.5 mg/kg, iv and 1 mg/kg, po; type: ADME, organism-based, Canis lupus familiaris; details: in vivo
[8] = Elimination half life in dog at 0.5 mg/kg, iv and 1 mg/kg, po; type: ADME, organism-based, Canis lupus familiaris; details: in vivo, read-out: beta t1/2 (converted)
[9] = Oral bioavailability in dog at 1 mg/kg; type: ADME, organism-based, Canis lupus familiaris; details: in vivo
[10] = Clearance in rat at 1 mg/kg, iv; type: ADME, organism-based; design: dose 1 mg/kg, route intravenous; details: in vivo
[11] = Volume of distribution in rat at 1 mg/kg, iv and 2 mg/kg, po; type: ADME, organism-based; details: in vivo
[12] = Elimination half life in rat at 1 mg/kg, iv and 2 mg/kg, po; type: ADME, organism-based; details: in vivo, read-out: beta t1/2 (converted)
[13] = Oral bioavailability in rat at 2 mg/kg; type: ADME, organism-based; details: in vivo
[14] = Aqueous solubility of the compound at pH 6.7; type: physicochemical; details: buffer
[15] = Aqueous solubility of the compound in 0.2 M lactate buffer at pH 4.3; type: physicochemical
[16] = Volume of distribution in human at 0.43 mg/kg, iv; type: ADME, organism-based; design: dose 0.43 mg/kg, route intravenous; details: in vivo
[17] = Elimination half life in human at 0.43 mg/kg, iv; type: ADME, organism-based; design: dose 0.43 mg/kg, route intravenous; details: in vivo, read-out: beta t1/2 (converted)
[18] = Cmax in human at 1.43 mg/kg, po; type: ADME, organism-based; design: dose 1.43 mg/kg, route oral; details: in vivo
[19] = Tmax in human at 1.43 mg/kg, po; type: ADME, organism-based; design: dose 1.43 mg/kg, route oral; details: in vivo
Homo sapiens [20] = test: AUC in human at 1.43 mg/kg, po; type: ADME, organism-based, Plasma; design: dose 1.43 mg/kg, route oral; details: in vivo
Method in brief: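 Human pharmacokinetic study. The oral arm was given at 1.43 mg/kg, and a separate intravenous arm at 0.43 mg/kg. AUC (ng h/ml) was derived from the oral dosing, alongside Cmax, Tmax and oral bioavailability.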

Homo sapiens [21] = test: Oral bioavailability in human at 1.43 mg/kg; type: ADME, organism-based; details: in vivo

Structure (SMILES) | pIC50 [1] | Ratio IC50 (Homo sapiens [2]) | other results
CCOc1ncc(S(=O)(=O)N2CCN(CC)CC2)cc1-c1nc2c(CC)n(C3CNC3)nc2c(=O)[nH]1 | 7.80 | 28 | 
CCOc1ncc(S(=O)(=O)N2CCN(CC)CC2)cc1-c1nc2c3n(nc2c(=O)[nH]1)CCCC3C (single isomer, unassigned; (-)) [listing 1 of 2 here] |  | 55 | 
CCCOc1ccc(S(=O)(=O)N2CCN(CC)CC2)cc1-c1nc2c(CC)n(Cc3ccccn3)nc2c(=O)[nH]1 |  | 842 | 
CCOc1ncc(S(=O)(=O)N2CCN(CC)CC2)cc1-c1nc2c3n(nc2c(=O)[nH]1)CCCC3C (single isomer, unassigned; (+)) [listing 1 of 2 here] | 8.47 |  | 
CCc1c2nc(-c3cc(S(=O)(=O)N4CCN(CC)CC4)cnc3OCC(C)C)[nH]c(=O)c2nn1CCCN(C)C | 8.61 | 404 | 
CCc1c2nc(-c3cc(S(=O)(=O)N4CCN(CC)CC4)cnc3OCc3ccccn3)[nH]c(=O)c2nn1CCOC | 9.12 | 309 | 
CCN1CCN(S(=O)(=O)c2cnc(OCCOC)c(-c3nc4c5n(nc4c(=O)[nH]3)CCCC5C)c2)CC1 (single isomer, unassigned; (-)) [listing 1 of 2 here] |  | 490 | 
CCOc1ncc(S(=O)(=O)N2CCN(CC)CC2)cc1-c1nc2c3n(nc2c(=O)[nH]1)CCCC3C (single isomer, unassigned; (-)) [listing 2 of 2 here] | 8.43 |  | 
CCc1c2nc(-c3cc(S(=O)(=O)N4CCN(CC)CC4)cnc3OCC(C)C)[nH]c(=O)c2nn1CCOC | 9.16 | 204 | logD [3]: 2.9; half-life [4]: 7 min; Papp A→B at 25 µM [5]: 40 ×10⁻⁶ cm/s; Ratio (Caco-2): 1.1
CCc1c2nc(-c3cc(S(=O)(=O)N4CCN(CC)CC4)cnc3OCCOC)[nH]c(=O)c2nn1C1CCOCC1 | 8.78 | 241 | 
CCOc1ncc(S(=O)(=O)N2CCN(CC)CC2)cc1-c1nc2c3n(nc2c(=O)[nH]1)CCCC3 | 7.97 | 70 | 
CCCn1nc2c(=O)[nH]c(-c3cc(S(=O)(=O)N4CCN(CC)CC4)cnc3OCCOC)nc2c1CC | 8.74 | 170 | 
CCc1c2nc(-c3cc(S(=O)(=O)N4CCN(CC)CC4)cnc3OCCOC)[nH]c(=O)c2nn1CCN1CCOCC1 | 8.90 | 210 | logD [3]: 1.1; half-life [4]: 48 min; Papp A→B at 25 µM [5]: 2.8 ×10⁻⁶ cm/s; Ratio (Caco-2): 8
CCc1c2nc(-c3cc(S(=O)(=O)N4CCN(C)CC4)cnc3OCCOC)[nH]c(=O)c2nn1CC(C)C | 8.54 | 237 | logD [3]: 2.3; half-life [4]: 28 min; Papp A→B at 25 µM [5]: 19 ×10⁻⁶ cm/s; Ratio (Caco-2): 2.2
CCCOc1ncc(S(=O)(=O)N2CCN(CC)CC2)cc1-c1nc2c3n(nc2c(=O)[nH]1)CCCC3 | 8.61 | 55 | 
CCc1c2nc(-c3cc(S(=O)(=O)N4CCN(CC)CC4)cnc3OCCOC)[nH]c(=O)c2nn1C1CCC1 | 8.75 | 219 | 
CCOc1ncc(S(=O)(=O)N2CCN(CC)CC2)cc1-c1nc2c(CC)n(CCN3CCOCC3)nc2c(=O)[nH]1 | 9.07 | 184 | logD [3]: 1.6; half-life [4]: 18 min; Papp A→B at 25 µM [5]: 2.5 ×10⁻⁶ cm/s; Ratio (Caco-2): 11.2
CCCCOc1ncc(S(=O)(=O)N2CCN(CC)CC2)cc1-c1nc2c(CC)n(C3CCN(S(C)(=O)=O)CC3)nc2c(=O)[nH]1 | 9.51 | 100 | 

Structure (SMILES) | pIC50 [1] | Ratio IC50 (Homo sapiens [2]) | other results
CCN1CCN(S(=O)(=O)c2cnc(OCCOC)c(-c3nc4c5n(nc4c(=O)[nH]3)CCCC5C)c2)CC1 (single isomer, unassigned; (+)) [listing 1 of 2 here] |  | 149 | 
CCc1c2nc(-c3cc(S(=O)(=O)N4CCN(CC)CC4)cnc3OCCOC)[nH]c(=O)c2nn1C(C)C | 8.87 | 354 | 
CCOc1ncc(S(=O)(=O)N2CCN(CC)CC2)cc1-c1nc2c3n(nc2c(=O)[nH]1)CCCC3C (single isomer, unassigned; (+)) [listing 2 of 2 here] |  | 125 | 
CCCn1nc2c(=O)[nH]c(-c3cc(S(=O)(=O)N4CCN(C)CC4)cnc3OCCOC)nc2c1CC | 8.36 | 165 | 
CCc1c2nc(-c3cc(S(=O)(=O)N4CCN(CC)CC4)cnc3OCCOC)[nH]c(=O)c2nn1CC1CC1 | 9.00 | 189 | 
CCCOc1ncc(S(=O)(=O)N2CCN(CC)CC2)cc1-c1nc2c(CC)n(CCOC)nc2c(=O)[nH]1 | 9.16 | 51 | 
CCCCOc1ncc(S(=O)(=O)N2CCN(CC)CC2)cc1-c1nc2c(CC)n(C3CN(C)C3)nc2c(=O)[nH]1 | 9.11 | 209 | logD [3]: 2.8; half-life [4]: 74 min; Papp A→B at 25 µM [5]: 6 ×10⁻⁶ cm/s; Ratio (Caco-2): 4
CCN1CCN(S(=O)(=O)c2cnc(OCCOC)c(-c3nc4c5n(nc4c(=O)[nH]3)CCCC5C)c2)CC1 (single isomer, unassigned; (+)) [listing 2 of 2 here] | 8.56 |  | 
CCCCOc1ncc(S(=O)(=O)N2CCN(CC)CC2)cc1-c1nc2c(CC)n(C3CCN(C)CC3)nc2c(=O)[nH]1 | 9.13 | 184 | 
CCc1c2nc(-c3cc(S(=O)(=O)N4CCN(CC)CC4)cnc3OCC3CC3)[nH]c(=O)c2nn1CCN1CCOCC1 | 9.59 | 153 | 
CCc1c2nc(-c3cc(S(=O)(=O)N4CCN(CC)CC4)cnc3OCCOC)[nH]c(=O)c2nn1CC(C)C | 8.98 | 331 | logD [3]: 2.8; half-life [4]: 11 min; Papp A→B at 25 µM [5]: 24 ×10⁻⁶ cm/s; Ratio (Caco-2): 2.5
CCN1CCN(S(=O)(=O)c2cnc(OCCOC)c(-c3nc4c5n(nc4c(=O)[nH]3)CCCC5C)c2)CC1 (single isomer, unassigned; (-)) [listing 2 of 2 here] | 8.71 |  | logD [3]: 1.6; half-life [4]: 11.2 min; Papp A→B at 25 µM [5]: 24 ×10⁻⁶ cm/s; Ratio (Caco-2): 1.5; clearance [6]: 20 mL/min/kg; Vd [7]: 2.6 L/kg; half-life [8]: 90 min; bioavailability [9]: 18%
CCc1c2nc(-c3cc(S(=O)(=O)N4CCN(CC)CC4)cnc3OCCOC)[nH]c(=O)c2nn1CCOC | 8.82 | 306 | logD [3]: 1.4; half-life [4]: 70 min; Papp A→B at 25 µM [5]: 9 ×10⁻⁶ cm/s; Ratio (Caco-2): 4.2
CCOc1ncc(S(=O)(=O)N2CCN(CC)CC2)cc1-c1nc2c(CC)n(C3CN(C)C3)nc2c(=O)[nH]1 | 8.09 | 52 | 
CCOc1ncc(S(=O)(=O)N2CCN(CC)CC2)cc1-c1nc2c(CC)n(CCOC)nc2c(=O)[nH]1 | 8.91 |  | logD [3]: 2.1; half-life [4]: 28 min; Papp A→B at 25 µM [5]: 16 ×10⁻⁶ cm/s; clearance [10]: 26.6 mL/min/kg; Vd [11]: 2.2 L/kg; half-life [12]: 57 min; bioavailability [13]: 61%; clearance [6]: 16 mL/min/kg; Vd [7]: 2.8 L/kg; half-life [8]: 126 min; bioavailability [9]: 55%; solubility [14]: 100 mg/mL (≈ 192 mM); solubility [15]: > 14 mg/mL; Vd [16]: 2.8 L/kg; half-life [17]: 156 min; Cmax [18]: 205 ng/mL; Tmax [19]: 60 min; AUC (Homo sapiens [20]): 95.2 ng·h/mL; F (Homo sapiens [21]): 34%
CCN1CCN(S(=O)(=O)c2cnc(OCCOC)c(-c3nc4c5n(nc4c(=O)[nH]3)CCCC5)c2)CC1 | 8.07 | 392 | 
CCCCOc1ncc(S(=O)(=O)N2CCN(CC)CC2)cc1-c1nc2c(CC)n(CCN(C)C)nc2c(=O)[nH]1 | 9.00 | 171 | logD [3]: 3; Papp A→B at 25 µM [5]: 2.8 ×10⁻⁶ cm/s; Ratio (Caco-2): 7
